The test system of data set [1] is P388/ADR. Description: Compound was evaluated for the growth inhibition of P388/ADR cells. It is filed as functional, cell-based. The note with it: Mus musculus. In outline:
(§1)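 Growth of P388/S cells, the routine screening line, and of the P388/ADR resistant subline measured after 48-h drug exposure. IC50 is the concentration giving 50% growth inhibition.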

Data set [2] concerns P388. Description: Compound was evaluated for the growth inhibition of P388/S, cells. It is filed as functional, cell-based. The note with it: Mus musculus. The procedure, abridged: as §1
Data set [3] is described as follows: Compound was evaluated for the change in Tm of isolated helical DNA in solution. It is filed as ADME. The procedure, abridged:
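Thermal denaturation of calf thymus DNA, 5.2 × 10⁻⁵ M (P), with drug at 5.2 × 10⁻⁶ M, in 0.01 M phosphate buffer pH 7 with EDTA and 5% Me₂SO. ΔTm = Tm of DNA–drug complex minus Tm of DNA alone.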

Data set [4] relates to L1210. Put plainly: Compound was evaluated for the inhibition of RNA synthesis in leukemia L1210 cells. It is filed as functional. The conditions noted are these: Mus musculus, read-out: ED50 (the source's name). The procedure, abridged: (§2)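 Actively growing L1210 cells exposed to drug for 3 h; drug dissolved first in Me₂SO, final 1% Me₂SO. Read-out is incorporation of [³H]thymidine into DNA or [³H]uridine into RNA. ED50 is the concentration giving 50% inhibition.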

Data set [5] has as its system L1210. Put plainly: Compound was evaluated for the inhibition of DNA synthesis in leukemia L1210 cells. Type of data set: functional. The conditions noted are these: Mus musculus, read-out: ED50 (the source's name). In outline: as §2
Data set [6] has as its system HeLa. Put plainly: (§3) Compound was evaluated for the inhibition of colony formation in HeLa cells. Type of data set: functional. The conditions noted are these: Homo sapiens, read-out: ID50 (the source's name). In outline: (§4)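 Exponentially growing HeLa cells exposed to drug for 24 h, then plated at 50 cells/mL in drug-free medium. Colonies grown 7–10 days at 37 °C in humidified 95:5 air/CO₂, then scored. ID50 is the concentration giving 50% inhibition of colony growth.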

Data set [7] is described as follows: Partition coefficient in octanol-phosphate buffer at pH 7.4. It is filed as physicochemical. The procedure, abridged:
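Drug partitioned between octanol and phosphate buffer pH 7.4. Concentrations in each phase measured by UV absorbance; log P is the log of organic-phase over aqueous-phase concentration.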

The nature of data set [8]: Resistance index was measured as ratio of IC50 of P388/ADR to that of P388/S.
The species entered for data set [9] is Mus musculus. Put plainly: Compound was evaluated for the antitumor efficacy at optimal dose against P388 in mice. Type of data set: functional. The procedure, abridged: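 Mice given 10⁶ P388 leukemia cells ip on day 0, then dosed ip on day 1 at the optimal dose. Efficacy expressed as % T/C, the mean survival time of treated over control mice; ≥120% counts as active.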

A short description of data set [10]: Compound was evaluated for the percentage of hydrolysis product (aglycon) formed at pH of 4. Type of data set: ADME. The note with it: pH 4. The procedure, abridged:
(§5)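 Stock solutions at 0.6 mg/mL in CH3CN (or CH3OH) were diluted 1:1 with phosphate buffer (pH 7), citrate buffer (pH 4) or 0.1 N HCl-KCl (pH 2). They were held at 23 °C for 22 h, then analysed by reverse-phase HPLC in 0.1 M NaH2PO4-CH3CN (75:25) with 254 nm absorbance. Each value is the amount detected at that time divided by the total detected at start.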

A short description of data set [11]: Compound was evaluated for the percentage of hydrolysis product (aglycon) formed at pH of 2. Type of data set: ADME. The note with it: pH 2. The procedure, abridged:
as §5

Data set [12] relates to P388/S. Put plainly: Compound was evaluated for the growth inhibition of P388/S cells. The note with it: Mus musculus. It is filed as functional, cell-based. The procedure, abridged: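 P388/S is the sensitive line routinely used in screening. Cells were exposed to drug for 48 h before IC50 was determined.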
A short description of data set [13]: Compound was evaluated for the percentage of hydrolysis of compound 2 formed at pH of 2. It is filed as ADME. The note with it: pH 2. In outline: as §5
The nature of data set [14]: Compound was evaluated for the percentage of hydrolysis of compound 2 formed at pH of 4. Type of data set: ADME. The note with it: pH 4. The procedure, abridged:
as §5

A short description of data set [15]: Compound was evaluated for its stability after 22 hr in solution at pH of 2. The note with it: pH 2, read-out: Recovery. Type of data set: physicochemical. In outline: as §5
The nature of data set [16]: Compound was evaluated for the percentage of hydrolysis product (aglycon) formed at pH of 7. Type of data set: ADME. The note with it: pH 7. The procedure, abridged:
as §5

Data set [17] can be described thus: Compound was evaluated for the percentage of hydrolysis of compound 2 formed at pH of 7. Type of data set: ADME. The note with it: pH 7. In outline:
as §5

Data set [18] is described as follows: Compound was evaluated for the overall absorbance loss at pH of 4. Type of data set: ADME. The note with it: pH 4. The procedure, abridged:
as §5

The nature of data set [19]: Compound was evaluated for the overall absorbance loss at pH of 2. It is filed as ADME. The note with it: pH 2. The procedure, abridged: as §5
A short description of data set [20]: Compound was evaluated for the overall absorbance loss at pH of 7. It is filed as ADME. The conditions noted are these: pH 7. The procedure, abridged: as §5
The nature of data set [21]: Compound was evaluated for its stability after 22 hr in solution at pH of 4. It is filed as physicochemical. The note with it: pH 4, read-out: Recovery. The procedure, abridged: as §5
A short description of data set [22]: Compound was evaluated for the percentage of hydrolysis product formed at pH of 4. It is filed as ADME. The conditions noted are these: pH 4. The procedure, abridged:
as §5

A short description of data set [23]: Compound was evaluated for its stability after 22 hr in solution at pH of 7. It is filed as physicochemical. The conditions noted are these: pH 7, read-out: Recovery. The procedure, abridged: as §5
Data set [24] in a line: Compound was evaluated for the percentage of hydrolysis product formed at pH of 7. The conditions noted are these: pH 7. Type of data set: ADME. The procedure, abridged:
as §5

A short description of data set [25]: Compound was evaluated for the percentage of hydrolysis product formed at pH of 2. The note with it: pH 2. It is filed as ADME. In outline: as §5
The test system of data set [26] is HeLa. The description is as §3. Type of data set: functional, Mus musculus. The conditions noted are these: Homo sapiens, read-out: ID50 (the source's name). In outline: as §4

As usually defined, the pIC50 is −log10 of the IC50, conventionally taken in molar units. Higher therefore signals a low IC50. A word on the logD: it is the decadic logarithm of the distribution of all forms, ionised or not, between an organic phase and buffer at a given pH. Read a high logD as higher lipophilicity. As usually defined, the T/C is the ratio of treated to control.

pEC50, pIC50: −log10 of the molar value. Values after ≈ are worked out from the molar mass of the structure shown. Values joined by “and” are separate entries in the source; they are usually repeats but may differ in a detail not shown here. Identical values can stand only once.

Consider `COc1cccc2c1C(=O)c1c(O)c3c(c(O)c1C2=O)C[C@@](O)(C(=O)CO)C[C@@H]3OC1CC(NCCO)C(O)C(C)O1` (stereo partly specified), for which the pIC50 in data set [1] was 5.41; in [2], 6.64. In [3], the “Change in Tm” value is recorded as 10.7. Further, the pEC50 in [4] was 6.09; in data set [5] it was 5.28. In addition, the IC50 in [6] amounted to 0.031 µg/mL (≈ 0.0528 µM). Moreover, in [7], the logD came to 0.19. In addition, the Ratio in data set [8] was determined as 17. In [9], the T/C was 157% and 205%.

For `COc1cccc2c1C(=O)c1c(O)c3c(c(O)c1C2=O)C[C@@](O)(C(=O)CO)C[C@@H]3OC1CC(N2CCOCC2C#N)C(O)C(C)O1` (stereo partly specified), the Hydrolysis in data set [10] was determined as 0.1%; in data set [11] it was 8%; in data set [13] it was 7%; in data set [14] it was 8%; in [16], 0.3%; in data set [17], 0.8%. This molecule showed a pIC50 in data set [12] of 9.80. The “Change in Tm” value in data set [3] is 8.7. Also, the values for the pEC50 in data set [4] and in [5] were 9.28 and 8.52, respectively. Further, in data set [15], the remaining at 22 h worked out at 10%. Also, the Absorbance in data set [18] was 37%; in data set [19] it was 67%; in [20], 17%. Moreover, in [9], the T/C was 262% and 233%.

As for `COc1cccc2c1C(=O)c1c(O)c3c(c(O)c1C2=O)C[C@@](O)(C(=O)CO)C[C@@H]3OC1CC(N2CCOCC2)C(O)C(C)O1` (stereo partly specified), the remaining at 22 h in data set [21] is 88%; in data set [15] it was 96%; in [23] it was 90%. The Hydrolysis in data set [22], in data set [24] and in data set [25] was less than 1% throughout. The values for the Absorbance in data set [18], in data set [19] and in data set [20] were 12%, 4% and 4%, respectively.

In [2], `COc1cccc2c1C(=O)c1c(O)c3c(c(O)c1C2=O)C[C@@](O)(C(=O)CO)C[C@@H]3O[C@H]1C[C@H](N)[C@H](O)[C@H](C)O1` [DOXORUBICIN] gave a pIC50 of 7.17. Besides, the “Change in Tm” value in [3] was determined as 12.8. The pEC50 in data set [4] was 6.24; in [5] it was 5.80. Also, the IC50 in data set [26] was determined as 0.019 µg/mL (≈ 0.035 µM). Moreover, in [9], the T/C is 182% and 273%.

Consider `COc1cccc2c1C(=O)c1c(O)c3c(c(O)c1C2=O)C[C@@](O)(C(=O)CO)C[C@@H]3OC1CC2C(OC(CO)N2CCO)C(C)O1` (stereo partly specified), for which the pEC50 was 6.92 in data set [4] and 6.19 in [5].

The values are drawn from ChEMBL document CHEMBL1123258 (J Med Chem, 1986).
